Experimental data reported in ChEMBL document CHEMBL3272112, “Cycloalkanones. 8. Hypocholesterolemic activity of long-chain ketones related to pentadecanone” (J Med Chem, 1976).

What was measured:
[1] = tested on: Rattus norvegicus; experiment: Hypocholesterolemic activity in Sprague-Dawley rat assessed as serum cholesterol level at 50 mg/kg/day, po administered via intubation measured on day 16 by Liebermann-Burchard method relative to control; format: functional
How it was run: (§1)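 Male Sprague-Dawley rats given compound homogenized in 1% CMC once daily at 11:00 a.m. by oral intubation needle (0.2 cc), doses calculated on weekly body weights; tail-vein blood drawn 24 h after last dose; nonhemolyzed serum (30 μ) assayed by modified Liebermann-Burchard method; N = 8; % of control, mean ± SD; Student's t test.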

[2] = tested on: Rattus norvegicus; experiment: Hypocholesterolemic activity in Sprague-Dawley rat assessed as serum cholesterol level at 1 mg/kg/day, po administered via intubation measured on day 16 by Liebermann-Burchard method relative to control; format: functional; how it was run: as §1
[3] = tested on: Rattus norvegicus; experiment: Toxicity in Sprague-Dawley rat assessed as increase in vesicular gland weight at 10 mg/kg/day administered for 16 days measured on day 16 post last dose relative to total body weight (reference value: 0.118 +/- 0.062%); format: organism-based; conditions: in vivo, 384 h
[4] = organism: Rattus norvegicus; experiment: Disruption of rat liver cell membrane assessed as unlysed cells at 5 mg per gram of tissue measured at 15 mins (reference value: 91 +/- 6%); format: functional
How it was run: (§2)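 Rat liver 10% homogenate in 0.25 M sucrose + 0.001 M EDTA, pH 7.2, incubated at 37°C with Hanke's buffer pH 7.2 and drug suspended in 1% CMC (dose as mg drug per g wet liver); turbidity read as absorbance at 660 nm over 0–4 hr, falling absorbance taken as lysis; expressed as % unlysed cells; vehicle 1% CMC control.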

[5] = tested on: Rattus norvegicus; experiment: Toxicity in Sprague-Dawley rat assessed as effect on RNA level in liver at 10 mg/kg/day measured after 16 days (reference value: 100 +/- 6%); format: organism-based; conditions: in vivo, 384 h
[6] = tested on: Rattus norvegicus; experiment: Toxicity in Sprague-Dawley rat assessed as atrophy of vesicular gland at 10 mg/kg/day administered for 16 days measured on day 16 post last dose; format: organism-based; conditions: in vivo, 384 h
[7] = tested on: Rattus norvegicus; experiment: Hypocholesterolemic activity in Sprague-Dawley rat assessed as serum cholesterol level at 20 mg/kg/day, po administered via intubation measured on day 4 by Liebermann-Burchard method relative to control; format: functional; how it was run: as §1
[8] = tested on: Rattus norvegicus; experiment: Hypocholesterolemic activity in Sprague-Dawley rat assessed as serum cholesterol level at 10 mg/kg/day, po administered via intubation measured on day 4 by Liebermann-Burchard method relative to control; format: functional; how it was run: as §1
[9] = tested on: Rattus norvegicus; experiment: Toxicity in Sprague-Dawley rat assessed as food intake at 1 mg/kg/day measured after 2 weeks (reference value: 24.8 +/- 1.1 g/day); format: organism-based; conditions: in vivo, 336 h
[10] = organism: Rattus norvegicus; experiment: Disruption of rat liver lysosomal membrane assessed as free acid phosphatase activity at 5 mg per gram of tissue measured after 1 hr (reference value: 100 +/- 16%); format: functional, tissue-based
How it was run: (§3)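 10% rat liver homogenate incubated with Hanke's buffer pH 7.2 and drug suspension in 1% CMC in a shaker at 37°C; aliquot removed after 1 hr and percent free (unbound) acid phosphatase activity determined as an index of lysosomal membrane rupture.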

[11] = tested on: Rattus norvegicus; experiment: Toxicity in Sprague-Dawley rat assessed as effect on lipid level in liver at 10 mg/kg/day measured after 16 days (reference value: 100 +/- 13%); format: organism-based; conditions: in vivo, 384 h
[12] = tested on: Rattus norvegicus; experiment: Hypocholesterolemic activity in Sprague-Dawley rat assessed as serum cholesterol level at 1 mg/kg/day, po administered via intubation measured on day 10 by Liebermann-Burchard method relative to control; format: functional; how it was run: as §1
[13] = tested on: Rattus norvegicus; experiment: Toxicity in Sprague-Dawley rat assessed as increase in liver weight at 10 mg/kg/day administered for 16 days measured on day 16 post last dose relative to total body weight (reference value: 4.35 +/- 0.39%); format: organism-based; conditions: in vivo, 384 h
[14] = organism: Rattus norvegicus; experiment: Disruption of rat liver cell membrane assessed as unlysed cells at 10 mg per gram of tissue measured at 30 mins (reference value: 93 +/- 7%); format: functional; how it was run: as §2
[15] = organism: Rattus norvegicus; experiment: Disruption of rat liver cell membrane assessed as unlysed cells at 25 mg per gram of tissue measured at 30 mins (reference value: 93 +/- 7%); format: functional; how it was run: as §2
[16] = tested on: Rattus norvegicus; experiment: Toxicity in Sprague-Dawley rat assessed as increase in body weight at 10 mg/kg/day measured on day 16 (reference value: 195 +/- 16%); format: organism-based; conditions: in vivo
[17] = organism: Rattus norvegicus; experiment: Disruption of rat liver lysosomal membrane assessed as free acid phosphatase activity at 10 mg per gram of tissue measured after 1 hr (reference value: 100 +/- 16%); format: functional, tissue-based; how it was run: as §3
[18] = tested on: Rattus norvegicus; experiment: Toxicity in Sprague-Dawley rat assessed as effect on protein level in liver at 10 mg/kg/day measured after 16 days (reference value: 100 +/- 5%); format: organism-based; conditions: in vivo, 384 h
[19] = organism: Rattus norvegicus; experiment: Disruption of rat liver cell membrane assessed as unlysed cells at 5 mg per gram of tissue measured at 1 hr (reference value: 90 +/- 4%); format: functional; how it was run: as §2
[20] = tested on: Rattus norvegicus; experiment: Toxicity in Sprague-Dawley rat assessed as increase in body weight at 20 mg/kg/day administered for 16 days measured on day 16 post last dose (reference value: 195 +/- 16%); format: organism-based; conditions: in vivo, 384 h
[21] = tested on: Rattus norvegicus; experiment: Toxicity in Sprague-Dawley rat assessed as food intake at 20 mg/kg/day measured after 1 week (reference value: 20.9 +/- 4.9 g/day); format: organism-based; conditions: in vivo, 168 h
[22] = tested on: Rattus norvegicus; experiment: Uterotrophic activity in ovariectomized weaned Sprague-Dawley rat assessed as uterine weight at 10 mg/kg/day measured after 3 days (reference value: 100 +/- 15%); format: ADME, organism-based, Uterus; conditions: in vivo, 72 h
How it was run: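 Weaned rats were ovariectomized and left untreated for 3 days. They were then dosed for 3 days with 17-ethinylestradiol 10 µg/kg/day or test compound 10 mg/kg/day, with 1% CMC as the vehicle control. Rats were then killed and the uterus removed, trimmed and weighed. Results are % of control uterine weight, mean ± SD; N = 7; Student's t test.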

[23] = organism: Rattus norvegicus; experiment: Disruption of rat liver cell membrane assessed as unlysed cells at 25 mg per gram of tissue measured at 1 hr (reference value: 90 +/- 4%); format: functional; how it was run: as §2
[24] = tested on: Rattus norvegicus; experiment: Toxicity in Sprague-Dawley rat assessed as food intake at 1 mg/kg/day measured after 1 week (reference value: 20.9 +/- 4.9 g/day); format: organism-based; conditions: in vivo, 168 h
[25] = organism: Rattus norvegicus; experiment: Disruption of rat liver cell membrane assessed as unlysed cells at 10 mg per gram of tissue measured at 2 hrs (reference value: 77 +/- 8%); format: functional; how it was run: as §2
[26] = tested on: Rattus norvegicus; experiment: Toxicity in Sprague-Dawley rat assessed as effect on glycogen level in liver at 10 mg/kg/day measured after 16 days (reference value: 100 +/- 26%); format: organism-based; conditions: in vivo, 384 h
[27] = tested on: Rattus norvegicus; experiment: Effect on serum triglyceride level in Sprague-Dawley rat at 10 mg/kg/day measured on day 16 (reference value: 100 +/- 21%); format: functional
[28] = tested on: Rattus norvegicus; experiment: Toxicity in Sprague-Dawley rat assessed as estrogenic activity at 10 mg/kg/day; format: organism-based; conditions: in vivo
How it was run: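 Weaned rats ovariectomized, left 3 days, then given 10 mg/kg/day test compound (or 10 μg/kg/day 17-ethinylestradiol as reference) for 3 days; killed, uterus removed, trimmed and weighed; expressed as % uterine weight of 1% CMC control, mean ± SD; Student's t test.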

[29] = tested on: Rattus norvegicus; experiment: Hypocholesterolemic activity in Sprague-Dawley rat assessed as serum cholesterol level at 10 mg/kg/day, po administered via intubation measured on day 10 by Liebermann-Burchard method relative to control; format: functional; how it was run: as §1
[30] = organism: Rattus norvegicus; experiment: Disruption of rat liver cell membrane assessed as unlysed cells at 10 mg per gram of tissue measured at 4 hrs (reference value: 17 +/- 4%); format: functional; how it was run: as §2

## CCCCCCCCCCCCCCC(C)=O
[1]
  Activity: 68%
[2]
  Activity: 71%
[3]
  Activity: 0.121%
[4]
  Activity: 95%
[5]
  Activity: 111%
[6]
  Activity: Non-toxic
[7]
  Activity: 74%
[8]
  Activity: 79%
[9]
  Activity: 26.6 g/day
[10]
  Activity: 85%
[11]
  Activity: 101%
[12]
  Activity: 80%
[13]
  Activity: 4.39%
[14]
  Activity: 95%
[15]
  Activity: 96%
[16]
  Activity: 228%
[17]
  Activity: 89%
[18]
  Activity: 107%
[19]
  Activity: 91%
[20]
  Activity: 225%
[21]
  Activity: 21.4 g/day
[22]
  Activity: 64%
[23]
  Activity: 92%
[24]
  Activity: 22.3 g/day
[25]
  Activity: 77%
[26]
  Activity: 105%
[27]
  Activity: 120%
[28]
  Activity: Non-toxic
[29]
  Activity: 72%
[30]
  Activity: 19%
